Experimental data published in PubChem BioAssay.
The source made the active and inactive calls. Unless noted, no stated cut-off is given here; in the data, active means inhibition above about 30%; inactive means the rest.

What was measured:
[1] = reduced viability of SK-BR-3 breast cancer cells – cell-based, 24 h, human, pilot screen (AID 572;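 active means viability at or below 10% of carrier control in both of two separate runs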;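 further: compound exposure lasted between 18 and 24 h rather than exactly 24 h; 100% = carrier-treated control wells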); settings: SK-BR-3 viability, CellTiter-Glo luminescence, at 10 µM, stronger effect = lower value
[2] = HUVEC growth inhibition – cell-based, human, primary screen (AID 575;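 active means viability at or below 30% in both replicate assays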;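 further: 100% = median of untreated cell wells with 0.1% DMSO on each plate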); settings: HUVEC proliferation, CellTiter-Glo luminescence, 72 h; at 10 µM; stronger effect = lower value
In short: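 System: primary human umbilical vein endothelial cells; Quantity: 1250 endothelial cells in each well; Buffer or medium: supplemented EBM, 2% fetal bovine serum; Doses: one dose, 10 µM final, 0.1% DMSO; Incubation: 72 h compound incubation; Technique: ATP-based CellTiter-Glo luminescent read; Evaluation: percent of median DMSO-control luminescence; Controls: vehicle and MePR control wells.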

[3] = H69AR cell proliferation blockers – human, duplicate replicates, primary screen (AID 580;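 active means viability at or under a set limit in both replicates, limit being median viability minus 3 SD, cut at about 48% in these data, passing the limit was not always enough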;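 further: 100% = mean luminescence of untreated wells and 0% = no signal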); settings: H69AR lung tumor cells viability, ATP luminescence, 72 h; at 10 µM; stronger effect = lower value
[4] = MRP1 drug-resistance reversers in H69AR cells – cell-based, doxorubicin co-treatment, pilot screen (AID 601;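 active means viability loss from added drug above about 55%, and viability with drug at most 40%, in both replicates, limit read from the data, passing the limit was not always enough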); settings: CellTiter-Glo, 72 h, at 10 µM; for differential viability (reversal): stronger effect = higher value
[5] = yeast transport mutant growth inhibition pilot in 384-well plates, post-Golgi transport modulator project (AID 636; in the data active means inhibition above about 31%); settings: absorbance 615 nm, about 18 h, stronger effect = higher value
[6] = growth suppression of yeast trafficking mutant, preliminary HTS, modulators of trafficking downstream of Golgi apparatus project, 1536-format plate, OD 615 nm (AID 637); settings: yeast transport mutant growth, absorbance 615 nm, 18 h; stronger effect = higher value
[7] = H69AR cells + 2 uM doxorubicin, measured here: viability with 2 uM doxorubicin, stronger effect = lower value
[8] = H69AR cells, compound alone cytotoxicity

Row | Structure (SMILES) | viability [1] | viability [2] | viability [3] | differential viability (reversal) ([4]; H69AR cells + 2 uM doxorubicin) | viability [4, 7] | viability [4, 8] | inhibition [5] | inhibition [6]
1 | Cc1ccccc1-n1nc(C)c2cc(C(=O)NCc3cccnc3)sc21 | 126% (inactive) | 74.1% (inactive) | 70.3% (inactive) | 10.8% (inactive) | 59.4% | 70.3% | -1.95% (inactive) | 9.51% (inactive)
2 | COc1ccc(CN(CC(=O)NCC2CCCO2)C(=O)CCC(=O)Nc2cc(C)on2)cc1 (stereo not drawn) | 77% (inactive) | 95.1% (inactive) | 89.4% (inactive) | -4.07% (inactive) | 93.4% | 89.4% | 4.53% (inactive) | 9.27% (inactive)
3 | CC(C)C(=O)N1CCN(c2nc(-c3ccccc3)c3c(c2C#N)CCCC3)CC1 | 103% (inactive) | 74.5% (inactive) | 89.2% (inactive) | 11.5% (inactive) | 77.7% | 89.2% | 8.51% (inactive) | 5.09% (inactive)
4 | Cc1cc(C)nc(SC2=CS(=O)(=O)c3ccccc32)n1 | 102% (inactive) | 73.5% (inactive) | 14.8% (active) | -7.5% (inactive) | 22.3% | 14.8% | -1.2% (inactive) | -1.27% (inactive)
5 | Cc1nc2c(-c3ccccc3)c(C)[nH]n2c(=O)c1Cl | 93% (inactive) | 72.7% (inactive) | 77.5% (inactive) | -19.2% (inactive) | 96.8% | 77.5% | -0.55% (inactive) | 11.8% (inactive)
6 | C/C(=N\O)C(=O)C(CN1CCCCC1)CN1CCCCC1 | 116% (inactive) | 95.6% (inactive) | 8.43% (active) | 5.9% (inactive) | 2.52% | 8.43% | 1.95% (inactive) | -7% (inactive)
7 | CC(C)CN(CC(C)C)C(=O)CS(=O)(=O)Cc1ccccc1 | 87% (inactive) | 98.8% (inactive) | 91.4% (inactive) | 3.15% (inactive) | 88.2% | 91.4% | -5.75% (inactive) | 1.13% (inactive)
8 | COCC(=O)n1nc(NCc2ccc(OC)cc2)nc1NCc1ccc(OC)cc1 | 116% (inactive) | 105% (inactive) | 99.8% (inactive) | 9.29% (inactive) | 90.5% | 99.8% | 53.3% (active) | 28.6% (inactive)
9 | CCOC(=O)c1[nH]c2cc(OC)c(OC)cc2c1NC(=O)C(C)N1CCN(Cc2ccccc2)CC1 (stereo not drawn) | 73% (inactive) | 51.3% (inactive) | 59.2% (inactive) | -6.81% (inactive) | 66.1% | 59.2% | -4.59% (inactive) | -5.09% (inactive)
10 | COc1ccccc1-n1c(SCC(=O)NC(C)(C)C)nnc1-c1ccco1 | 82% (inactive) | 104% (inactive) | 96.1% (inactive) | -15.2% (inactive) | 111% | 96.1% | -4.79% (inactive) | -3.45% (inactive)
11 | O=C(NC1CCCCC1NC(=O)c1ccco1)c1ccco1 (stereo not drawn) | 93% (inactive) | 94.2% (inactive) | 90% (inactive) | -4.53% (inactive) | 94.5% | 90% | 0.53% (inactive) | 3.27% (inactive)
12 | CCCn1c(=O)c2[nH]c(C3CCCC3)nc2n(CCC)c1=O | 100% (inactive) | 77.3% (inactive) | 70.7% (inactive) | 50.8% (inactive) | 19.9% | 70.7% | -1.3% (inactive) | -1% (inactive)
13 | Cc1ccc2nc3c(cc(C(=O)NCC4CCCO4)n3C)c(=O)n2c1 (stereo not drawn) | 134% (inactive) | 110% (inactive) | 94.9% (inactive) | 7.85% (inactive) | 87.1% | 94.9% | -0.96% (inactive) | 25.2% (inactive)
14 | Cc1cccc(-n2ncc3c(NCc4cccs4)ncnc32)c1 | 64% (inactive) | 61.8% (inactive) | 66.1% (inactive) | -22.8% (inactive) | 88.9% | 66.1% | 26.2% (inactive) | 0.36% (inactive)
15 | C[C@]12CCC(=O)C=C1CC[C@@H]1[C@@H]2[C@@H](O)C[C@@]2(C)[C@H]1CC[C@]2(O)C(=O)CO | 103% (inactive) | 96.2% (inactive) | 105% (inactive) | 5.76% (inactive) | 98.9% | 105% | -1.43% (inactive) | -3.83% (inactive)
16 | Cc1cc(Cl)c(S(=O)(=O)Nc2ccc3c(c2)OCCO3)cc1OCC(N)=O | 78% (inactive) | 107% (inactive) | 97.2% (inactive) | 11.7% (inactive) | 85.5% | 97.2% | 0.27% (inactive) | 4.84% (inactive)
17 | Cc1cccc(NC(=O)C2CCCN(C(=O)Nc3ccccc3)C2)c1C (stereo not drawn) | 88% (inactive) | 102% (inactive) | 96.2% (inactive) | 5.37% (inactive) | 90.8% | 96.2% | -1.04% (inactive) | 3.11% (inactive)
18 | Cc1cccc(N2CCN(C(=O)C3CCCN(S(=O)(=O)c4cnc[nH]4)C3)CC2C)c1 (stereo not drawn) | 90% (inactive) | 90.2% (inactive) | 95.6% (inactive) | 6.94% (inactive) | 88.7% | 95.6% | -0.26% (inactive) | -0.98% (inactive)

Row | Structure (SMILES) | viability [1] | viability [2] | viability [3] | differential viability (reversal) ([4]; H69AR cells + 2 uM doxorubicin) | viability [4, 7] | viability [4, 8] | inhibition [5] | inhibition [6]
19 | CC1(C)Cc2c(sc3c2C2=NCCN2C=N3)CS1 | 87% (inactive) | 108% (inactive) | 105% (inactive) | 5.41% (inactive) | 99.4% | 105% | 2.05% (inactive) | 2.73% (inactive)
20 | CC(=O)Oc1ccc(C(c2ccc(OC(C)=O)cc2)c2ccccn2)cc1 | 91% (inactive) | 79% (inactive) | 94.9% (inactive) | -0.25% (inactive) | 95.2% | 94.9% | -0.52% (inactive) | 0.83% (inactive)
21 | COc1ccc(CCNC(=O)CCN2C(=O)C3CC=CCC3C2=O)cc1OC (stereo not drawn) | 103% (inactive) | 91.9% (inactive) | 105% (inactive) | 12% (inactive) | 92.8% | 105% | -2.08% (inactive) | -1.97% (inactive)
22 | COc1ccc(/C=C/C(=O)Nc2ccccc2C(=O)O)cc1OC | 104% (inactive) | 64.4% (inactive) | 94.7% (inactive) | 0.56% (inactive) | 94.1% | 94.7% | 0.78% (inactive) | -1.83% (inactive)
23 | CC1CC(C)CN(CC(=O)Nc2ccc(S(N)(=O)=O)cc2)C1 (stereo not drawn) | 96% (inactive) | 96.9% (inactive) | 84.9% (inactive) | 2.1% (inactive) | 82.8% | 84.9% | 3.29% (inactive) | -2.58% (inactive)
24 | COc1cccc(N2CCN(Cc3nc(N)nc(Nc4ccccc4)n3)CC2)c1 | 119% (inactive) | 89.1% (inactive) | 75.5% (inactive) | -14.5% (inactive) | 90% | 75.5% | -3.77% (inactive) | 0.16% (inactive)
25 | OC[C@H]1O[C@@H](n2cnc3c(NC4CCCC4)ncnc32)[C@H](O)[C@@H]1O | 113% (inactive) | 57.6% (inactive) | 74.9% (inactive) | -18.2% (inactive) | 93% | 74.9% | 0.52% (inactive) | -5% (inactive)
26 | CC1CCCC(C)N1CCNC(=O)C1CCN(S(=O)(=O)N2CCCCC2)CC1 (stereo not drawn) | 93% (inactive) | 110% (inactive) | 104% (inactive) | 13.1% (inactive) | 90.7% | 104% | -1.2% (inactive) | -2.55% (inactive)
27 | Cc1occc1-c1nnc(SCC(=O)N2CCOCC2)n1Cc1ccco1 | 106% (inactive) | 114% (inactive) | 101% (inactive) | -2.24% (inactive) | 103% | 101% | -2.93% (inactive) | 5.09% (inactive)
28 | O=C(Cc1nc2ccccc2s1)c1ccc(O)cc1O | 100% (inactive) | 87.3% (inactive) | 90.8% (inactive) | 4.72% (inactive) | 86% | 90.8% | -4.53% (inactive) | -0.18% (inactive)
29 | Cc1cccc(C)c1OCC(=O)Nc1cccc(NC(=O)c2ccco2)c1 | 97% (inactive) | 71.2% (inactive) | 84.6% (inactive) | 1.53% (inactive) | 83.1% | 84.6% | -3.29% (inactive) | -0.16% (inactive)
30 | O=C(O)CC1Sc2nc3ccccc3n2C1=O (stereo not drawn) | 105% (inactive) | 111% (inactive) | 102% (inactive) | 6.67% (inactive) | 95.4% | 102% | -6.08% (inactive) | -5.27% (inactive)
31 | CN(C)CCN(Cc1ccccc1)c1ccccn1 | 100% (inactive) | 89.1% (inactive) | 101% (inactive) | 8.55% (inactive) | 92.7% | 101% | 3.38% (inactive) | -0.67% (inactive)
32 | COc1ccccc1N1CCN(c2cc(N3CCCC3)nc(C)n2)CC1 | 75% (inactive) | 91.8% (inactive) | 87.8% (inactive) | -3.8% (inactive) | 91.6% | 87.8% | -2.6% (inactive) | -2% (inactive)
33 | C[C@]12C=CC(=O)C=C1CC[C@@H]1[C@@H]2[C@@H](O)C[C@@]2(C)[C@H]1CC[C@]2(O)C(=O)COC(=O)CCC(=O)O | 112% (inactive) | 80.3% (inactive) | 84.4% (inactive) | 2.96% (inactive) | 81.4% | 84.4% | 1.95% (inactive) | 1.33% (inactive)
34 | O=C(CN1C(=O)c2ccccc2C1=O)Nc1ccc(S(=O)(=O)NCC2CCCO2)cc1 (stereo not drawn) | 89% (inactive) | 107% (inactive) | 96.4% (inactive) | -14.1% (inactive) | 110% | 96.4% | -7.4% (inactive) | -4.91% (inactive)
35 | Cc1nc2cc(C(=O)O)ccc2n1-c1ccc(F)cc1F | 120% (inactive) | 94.3% (inactive) | 101% (inactive) | 7.17% (inactive) | 93.7% | 101% | -4.42% (inactive) | 2.62% (inactive)
36 | Cc1ccc(S(=O)(=O)NC(C)C(=O)Nc2ccc(C(N)=O)cc2)cc1 (stereo not drawn) | 81% (inactive) | 88.4% (inactive) | 100% (inactive) | 4.08% (inactive) | 96% | 100% | -0.27% (inactive) | -5.81% (inactive)
